Source: ChEMBL document CHEMBL1139878, “Rapid evolution of 6-phenylpurine inhibitors of protein kinase B through structure-based design” (J Med Chem, 2007)
Active and inactive are the calls of the source. No cut-off for these calls is given here.

Key:
[1] = target: RAC-beta serine/threonine-protein kinase (Homo sapiens, UniProt P31751); assay: Inhibition of PKBbeta by radiometric filter binding assay
[2] = test system: PC-3M; assay: Inhibition of PC3M cells by SRB assay after 96 hrs; format: functional; conditions: Homo sapiens
[3] = target: cAMP-dependent protein kinase (PKA) (Homo sapiens, UniProt P22694+P17612+P22612); assay: Inhibition of PKA by radiometric filter binding assay; format: protein assay
[4] = test system: U-87 MG; assay: Inhibition of U87MG cells by SRB assay after 96 hrs; format: functional, U-87MG ATCC; conditions: Homo sapiens
[5] = test system: U-87 MG; assay: Decrease in pS6 protein levels in U87MG cells after 1 hr by Western blotting; format: functional, cell-based; conditions: Homo sapiens; U-87MG ATCC
Summary of the method: (§1)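 U87MG glioblastoma cells were treated for 1 h across a titration of inhibitor concentrations. Phosphorylation states of PI3K-PKB-mTOR pathway components were then read out by Western blot with phospho-specific antibodies.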

[6] = target: Cytochrome P450 3A4 (Homo sapiens, UniProt P08684); assay: Inhibition of CYP3A4; format: ADME
[7] = target: Cytochrome P450 2C19 (Homo sapiens, UniProt P33261); assay: Inhibition of CYP2C19; format: ADME
[8] = target: Cytochrome P450 2D6 (Homo sapiens, UniProt P10635); assay: Inhibition of CYP2D6; format: ADME
[9] = test system: U-87 MG; assay: Decrease in pFKHR protein levels in U87MG cells after 1 hr by Western blotting; format: functional, cell-based; conditions: Homo sapiens; U-87MG ATCC; summary of the method: as §1
[10] = test system: U-87 MG; assay: Decrease in pGSK3-beta protein levels in U87MG cells after 1 hr by Western blotting; format: functional, cell-based; conditions: Homo sapiens; U-87MG ATCC; summary of the method: as §1
[11] = target: T1, Serine/threonine-protein kinase AKT (Homo sapiens, UniProt P31751+Q9Y243+P31749); assay: Inhibition of GSK3-beta phosphorylation in U87MG cells by ELISA; format: functional, cell-based; conditions: u-87mg atcc
[12] = target: T1, Serine/threonine-protein kinase AKT; assay: Inhibition of GSK3-beta phosphorylation in PC3M cells after 1 hr by ELISA; format: functional, cell-based
[13] = test system: HCT-116; assay: Inhibition of HCT116 cells by SRB assay after 96 hrs; format: functional; conditions: Homo sapiens, HCT-116, 96 h
[14] = target: Cytochrome P450 2C9 (Homo sapiens, UniProt P11712); assay: Inhibition of CYP2C9; format: ADME
[15] = target: T2, Cytochrome P450 1A2 (Homo sapiens, UniProt P05177); assay: Inhibition of CYP1A2; format: ADME
T2 sequence (P05177 whole entry): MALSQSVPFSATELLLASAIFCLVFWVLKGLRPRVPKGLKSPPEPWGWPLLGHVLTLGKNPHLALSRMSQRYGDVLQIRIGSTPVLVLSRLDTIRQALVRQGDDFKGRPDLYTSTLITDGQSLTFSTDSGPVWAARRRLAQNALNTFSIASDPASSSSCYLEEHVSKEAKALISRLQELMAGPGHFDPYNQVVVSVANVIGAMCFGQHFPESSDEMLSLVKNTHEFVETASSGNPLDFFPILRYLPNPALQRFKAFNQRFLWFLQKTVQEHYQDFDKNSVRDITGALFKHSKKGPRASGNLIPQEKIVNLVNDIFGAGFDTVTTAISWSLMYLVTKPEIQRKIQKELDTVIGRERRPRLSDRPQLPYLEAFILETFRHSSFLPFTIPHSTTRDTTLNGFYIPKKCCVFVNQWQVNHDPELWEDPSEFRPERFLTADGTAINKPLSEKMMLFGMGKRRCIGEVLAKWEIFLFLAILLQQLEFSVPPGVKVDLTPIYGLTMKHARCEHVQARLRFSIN

[16] = test system: U-87 MG; assay: Increase in pSer473-PKB protein levels in U87MG cells after 1 hr by Western blotting; format: functional, cell-based; conditions: Homo sapiens; U-87MG ATCC; summary of the method: as §1

RAC-beta serine/threonine-protein kinase, sequence (P31751 whole entry): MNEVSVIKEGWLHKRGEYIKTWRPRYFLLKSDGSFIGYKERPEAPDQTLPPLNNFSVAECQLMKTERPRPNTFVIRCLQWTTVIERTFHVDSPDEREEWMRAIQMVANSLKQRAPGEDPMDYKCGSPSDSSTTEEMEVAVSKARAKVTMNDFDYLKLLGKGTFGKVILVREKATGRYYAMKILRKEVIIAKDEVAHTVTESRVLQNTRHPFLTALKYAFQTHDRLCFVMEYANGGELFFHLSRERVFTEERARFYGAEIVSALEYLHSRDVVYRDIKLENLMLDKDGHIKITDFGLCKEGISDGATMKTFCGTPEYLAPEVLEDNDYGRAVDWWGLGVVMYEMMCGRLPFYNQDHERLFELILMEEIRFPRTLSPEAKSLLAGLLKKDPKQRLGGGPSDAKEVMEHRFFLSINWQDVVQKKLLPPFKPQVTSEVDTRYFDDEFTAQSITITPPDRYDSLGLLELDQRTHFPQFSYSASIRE
Cytochrome P450 3A4, sequence (P08684 whole entry): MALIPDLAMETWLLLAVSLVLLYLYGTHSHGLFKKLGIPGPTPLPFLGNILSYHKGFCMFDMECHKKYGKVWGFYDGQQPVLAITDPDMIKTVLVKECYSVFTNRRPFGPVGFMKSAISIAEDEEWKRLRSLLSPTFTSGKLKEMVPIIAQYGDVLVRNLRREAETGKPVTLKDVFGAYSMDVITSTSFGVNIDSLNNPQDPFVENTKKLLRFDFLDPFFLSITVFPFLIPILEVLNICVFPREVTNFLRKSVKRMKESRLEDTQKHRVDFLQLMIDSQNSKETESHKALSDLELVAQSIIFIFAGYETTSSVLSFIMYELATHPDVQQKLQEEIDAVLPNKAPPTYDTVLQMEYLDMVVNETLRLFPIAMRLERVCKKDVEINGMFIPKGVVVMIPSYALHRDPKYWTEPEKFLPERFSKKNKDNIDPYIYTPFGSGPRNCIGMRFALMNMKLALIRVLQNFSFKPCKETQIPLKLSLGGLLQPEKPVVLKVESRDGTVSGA
Cytochrome P450 2C9, sequence (P11712 whole entry): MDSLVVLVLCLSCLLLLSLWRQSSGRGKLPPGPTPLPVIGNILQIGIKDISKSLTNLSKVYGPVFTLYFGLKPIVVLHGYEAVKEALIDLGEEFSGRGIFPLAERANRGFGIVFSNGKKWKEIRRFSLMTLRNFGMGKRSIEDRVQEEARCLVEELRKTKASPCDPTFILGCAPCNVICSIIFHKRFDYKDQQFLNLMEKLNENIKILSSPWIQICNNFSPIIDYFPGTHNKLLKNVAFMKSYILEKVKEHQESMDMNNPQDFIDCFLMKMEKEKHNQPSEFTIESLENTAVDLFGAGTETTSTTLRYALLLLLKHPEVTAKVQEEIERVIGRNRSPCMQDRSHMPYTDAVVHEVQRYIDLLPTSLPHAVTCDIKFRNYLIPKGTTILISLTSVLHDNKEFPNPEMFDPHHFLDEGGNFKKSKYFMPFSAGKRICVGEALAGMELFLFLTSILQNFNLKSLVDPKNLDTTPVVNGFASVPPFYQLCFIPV
Cytochrome P450 2D6, sequence (P10635 whole entry): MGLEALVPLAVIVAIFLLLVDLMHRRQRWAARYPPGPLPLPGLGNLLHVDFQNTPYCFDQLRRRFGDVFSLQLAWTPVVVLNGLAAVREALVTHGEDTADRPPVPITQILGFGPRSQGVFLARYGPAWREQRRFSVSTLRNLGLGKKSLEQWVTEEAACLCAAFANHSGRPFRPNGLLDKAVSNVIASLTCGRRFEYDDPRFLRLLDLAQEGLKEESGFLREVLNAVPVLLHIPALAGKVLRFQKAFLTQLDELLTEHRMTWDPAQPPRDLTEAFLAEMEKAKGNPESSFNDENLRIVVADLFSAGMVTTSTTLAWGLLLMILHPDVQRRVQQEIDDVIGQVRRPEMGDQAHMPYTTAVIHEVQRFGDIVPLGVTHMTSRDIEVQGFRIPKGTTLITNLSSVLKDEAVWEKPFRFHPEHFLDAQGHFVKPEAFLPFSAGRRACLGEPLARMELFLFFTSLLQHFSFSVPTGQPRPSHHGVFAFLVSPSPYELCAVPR
Cytochrome P450 2C19, sequence (P33261 whole entry): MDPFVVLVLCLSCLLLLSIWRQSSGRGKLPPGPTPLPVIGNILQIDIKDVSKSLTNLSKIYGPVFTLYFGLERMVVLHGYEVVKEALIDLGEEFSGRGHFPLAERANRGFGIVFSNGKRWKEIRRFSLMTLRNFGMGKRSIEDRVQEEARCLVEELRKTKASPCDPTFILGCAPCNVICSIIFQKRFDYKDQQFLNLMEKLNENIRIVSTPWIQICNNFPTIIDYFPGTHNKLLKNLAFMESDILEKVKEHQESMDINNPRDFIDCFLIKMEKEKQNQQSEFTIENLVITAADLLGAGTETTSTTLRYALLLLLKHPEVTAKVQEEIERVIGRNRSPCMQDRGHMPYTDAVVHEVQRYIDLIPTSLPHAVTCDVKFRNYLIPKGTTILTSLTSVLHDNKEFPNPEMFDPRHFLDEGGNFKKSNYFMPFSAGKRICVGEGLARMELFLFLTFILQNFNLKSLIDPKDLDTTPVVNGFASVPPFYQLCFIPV

For `NC(c1ccc(Cl)cc1)c1ccc(-c2ncnc3[nH]cnc23)cc1` (centres undefined), the IC50 [1] was 0.009 µM and the GI50 [2] was 28 µM.
With `NCCc1ccc(-c2ncnc3[nH]cnc23)cc1` the IC50 [1] was 9.5 µM.
`CNC(c1ccc(Cl)cc1)c1ccc(-c2ncnc3[nH]cnc23)cc1` (centres undefined) showed an IC50 [1] of 0.01 µM, an IC50 [3] of 0.015 µM and a GI50 [2] of 16 µM.
`NC(c1ccccc1)c1ccc(-c2ncnc3[nH]cnc23)cc1` (centres undefined) showed an IC50 [1] of 0.4 µM and a GI50 [2] of 32 µM.
With `CNCc1cccc(-c2ncnc3[nH]cnc23)c1` the IC50 [1] was 1.6 µM, the IC50 [3] was 5.5 µM and the GI50 [2] was > 50 µM.
For `Clc1ccc(C2(c3ccc(-c4ncnc5[nH]cnc45)cc3)CCNCC2)cc1`, the GI50 [4] was 8.7 µM, the Activity [5] was “Active” and the IC50 [6] was 10 µM. For the same molecule, the IC50 [3] was 0.033 µM, the IC50 [7] was 1.6 µM and the GI50 [2] was 4.5 µM. For the same molecule, the IC50 [8] was > 10 µM, the Activity [9] was “Active” and the Activity [10] was “Active”. For the same molecule, the IC50 [11] was 1.9 µM, the IC50 [12] was 6 µM and the GI50 [13] was 5.7 µM. For the same molecule, the IC50 [14] was > 10 µM, the IC50 [15] was > 10 µM and the Activity [16] was “Active”.
`NC(Cc1ccccc1)c1ccc(-c2ncnc3[nH]cnc23)cc1` (centres undefined) was tested, and the IC50 [1] was 0.43 µM, the IC50 [3] was 0.61 µM and the GI50 [2] was 32 µM.
For `CNCc1ccc(-c2ncnc3[nH]cnc23)cc1`, the IC50 [1] was 6.9 µM, the IC50 [3] was 5.2 µM and the GI50 [2] was > 50 µM.
In the case of `NCCc1cccc(-c2ncnc3[nH]cnc23)c1`, the IC50 [1] is reported as 3.2 µM and the GI50 [2] is reported as > 50 µM.
